Screens from PubChem.
The list is not random: actives were taken first. Their share in the collection is about 3.8%.
KCNK9 block: blocks the human KCNK9 two-pore domain potassium channel; B-score at 10 µM; hit rate 1.2% among 310,000; Q9NPC2; HEK293 KCNK9, FluxOR thallium flux fluorescence; active compounds read low; AID 488922;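 active means ratio B-score over 3 SD below the library mean, with starting fluorescence within 5 SD of its mean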;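 further: negative B-score means less thallium flux so channel inhibition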
Kir21 inh: inhibitors of mouse Kir2.1 inward-rectifier potassium channel | P35561 | HEK293-Kir2.1, FluxOR thallium flux fluorescence; active compounds read low | B-score at 10 µM | hit rate 0.85% among 310,000 | AID 1672;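 active means fluorescence ratio B-score at or below minus 3 SD of library scores, with starting-brightness B-score within 2 SD, cut at about -4.2 in these data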;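 further: channel flux triggered by added potassium and thallium sulfate stimulus; B-score of peak minus minimum fluorescence over baseline after thallium stimulus; more negative B-score means stronger Kir2.1 block with less thallium influx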
Target sequence (P35561 whole entry, looked up): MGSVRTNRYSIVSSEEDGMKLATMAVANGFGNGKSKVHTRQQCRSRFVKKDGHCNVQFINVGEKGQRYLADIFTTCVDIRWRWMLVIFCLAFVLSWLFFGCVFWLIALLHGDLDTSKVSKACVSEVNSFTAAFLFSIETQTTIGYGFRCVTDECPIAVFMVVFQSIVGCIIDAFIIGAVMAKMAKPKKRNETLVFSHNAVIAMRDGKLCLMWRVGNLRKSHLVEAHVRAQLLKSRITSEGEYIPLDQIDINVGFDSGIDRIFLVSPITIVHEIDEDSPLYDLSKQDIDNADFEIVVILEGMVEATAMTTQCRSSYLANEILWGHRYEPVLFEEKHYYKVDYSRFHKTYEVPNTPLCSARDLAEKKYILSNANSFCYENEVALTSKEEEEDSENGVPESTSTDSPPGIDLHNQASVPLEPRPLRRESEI
KCNK3 block: human KCNK3 channel inhibition, primary screen; O14649; CHO-KCNK3 thallium flux, FluxOR fluorescence; active compounds read low; B-score at 10 µM; hit rate 0.84% among 340,000;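 active means B-score under library mean minus 4 SD, starting fluorescence ratio at most library mean plus 5 SD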;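 further: more negative B-score means stronger inhibition of thallium flux through KCNK3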
Target sequence (O14649 whole entry, looked up): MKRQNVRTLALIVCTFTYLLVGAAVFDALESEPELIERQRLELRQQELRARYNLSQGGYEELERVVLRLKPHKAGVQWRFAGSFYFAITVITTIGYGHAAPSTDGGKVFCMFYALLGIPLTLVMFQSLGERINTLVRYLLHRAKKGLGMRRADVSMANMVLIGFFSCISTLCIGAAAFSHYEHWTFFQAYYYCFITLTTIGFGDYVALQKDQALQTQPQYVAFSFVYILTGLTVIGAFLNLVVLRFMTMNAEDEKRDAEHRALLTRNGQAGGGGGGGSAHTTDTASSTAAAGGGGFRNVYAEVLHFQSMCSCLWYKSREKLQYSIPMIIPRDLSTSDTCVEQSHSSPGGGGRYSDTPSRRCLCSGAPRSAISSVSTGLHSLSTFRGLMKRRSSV
hERG rescue: hERG (human) protection from proarrhythmic block; CHO-hERG, FluxOR thallium flux, dofetilide IC70 present; activation (rescue from dofetilide block), less the hit threshold, % at 10 µM; hit rate 0.51% among 310,000;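 active means activation above the mean of controls blocked by dofetilide plus 5 SD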;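 further: thallium influx through hERG after potassium depolarization seen as dye fluorescence rise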
KCNQ1 act: potentiators or activators of human KCNQ1 potassium channel; P51787; CHO-K1 KCNQ1, thallium flux FluxOR fluorescence; active compounds read high; B-score at 10 µM; hit rate 0.35% among 310,000; AID 2648;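 active means fluorescence ratio B-score, a plate-corrected score, at least three library SD, with initial intensity B-score within 5 SD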
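System: CHO-K1 cells stably expressing KCNQ1 / Medium: assay buffer for compound exposure, DMSO matched across wells / Reagent: thallium- and potassium-containing depolarizing buffer / Compound: one concentration, matched DMSO / Incubation: 20 min compound pretreatment at room temperature / Measured by: kinetic FluxOR fluorescence, 10 s baseline plus 110 s post-stimulus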
KCNQ1 block: inhibitors of human KCNQ1 potassium channel. CHO-K1 KCNQ1, FluxOR thallium flux fluorescence; active compounds read high. B-score at 10 µM. hit rate 1.3% among 310,000. AID 2642;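 active means compounds whose thallium flux B-score, printed positive for inhibition, exceeds three library SD while starting fluorescence stays within three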;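 further: channel opened by potassium depolarization with thallium stimulus after 20 min compound exposure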
KCNQ1 inh valid: confirmation of human KCNQ1 potassium channel inhibitors; shares compounds with KCNQ1 block; KCNQ1 cell line, FluxOR thallium flux fluorescence; inhibition, % at 10 µM; hit rate 93% among 1,600;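 active means primary screen active, with duplicate mean exceeding buffer control mean plus 3 SD of buffer wells, cut at about 28% in these data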;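 further: 0% = buffer control ratio and 100% = XE991 inhibitor control ratio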
CHO Tl flux: KCNQ1 inhibitor counter-screen hit in parental CHO cells | shares compounds with KCNQ1 block | parental CHO-K1, FluxOR thallium flux fluorescence ratio; active compounds read low; zero means no signal rise above baseline | fluorescence ratio (Tl flux) at 10 µM | hit rate 21% among 1,600;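 active means mean of duplicate thallium-flux fluorescence ratios in parental host cells more than 5 SD below the buffer control mean, cut at about 0.38 in these data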;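 further: ratio is peak minus minimum fluorescence divided by baseline fluorescence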
KCNQ1 APC inh: blocks human KCNQ1 current in automated patch clamp; KCNQ1-CHO cells; hit rate 20% among 490; shares compounds with KCNQ1 block; AID 624120; calls only at 10 µM;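 active means KCNQ1 current drop exceeding 3 SD of negative control wells, seen in both duplicate runs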;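 further: steady state current during a 2 s step from -80 to +40 mV; negative values mean current inhibition and positive values mean potentiation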
KCNQ2 inh: rat KCNQ2 inhibition in KCNQ1 inhibitor specificity screen | inhibition, % at 10 µM | shares compounds with KCNQ1 block | KCNQ2 cells, FluxOR thallium flux fluorescence | hit rate 71% among 1,600;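 active means mean percent inhibition of the KCNQ2 thallium signal more than 5 SD above the buffer-only control wells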;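 further: KCNQ2 expressed in CHO cells; 0% = buffer control wells and 100% = XE-991 inhibitor control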
KCNQ1-KCNE1 inh: human KCNQ1/KCNE1 inhibition in KCNQ1 specificity screen | AID 652147 | KCNQ1/KCNE1 cells, FluxOR thallium flux fluorescence | inhibition, % at 10 µM | hit rate 77% among 1,600 | shares compounds with KCNQ1 block;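 active means mean percent inhibition of duplicate wells above the buffer-only control mean plus 3 SD of those controls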;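 further: 0% = buffer only wells and 100% = XE-991 inhibitor control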
KCNK9 block conf: confirmation of human KCNK9 potassium channel inhibitors. shares compounds with KCNK9 block. HEK293 KCNK9 cells, FluxOR thallium flux fluorescence. inhibition, % at 10 µM. hit rate 43% among 4,900. AID 492992;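 active means thallium signal inhibited by more than 5 SD of the compound-free buffer control wells, on both duplicate plates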;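 further: 0% = assay buffer control wells without compound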
Kir21 sel: mouse Kir2.1 off-target activity of KCNK9 modulators; shares compounds with KCNK9 block; Kir2.1 cells, FluxOR thallium flux fluorescence; inhibition, % at 10 µM; hit rate 4% among 4,900; AID 492993;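 active means thallium signal drop more than 5 SD beyond the mean of the no-compound control wells, seen in both duplicate plates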;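 further: signal is fluorescence rise after thallium addition divided by baseline fluorescence; plate controls were assay buffer only for no effect and full block by chlorpromazine control for full effect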
HEK293 Tl ctr: non-induced cell nonspecific activity of KCNK9 modulators; inhibition, % at 10 µM; non-induced KCNK9-HEK293, FluxOR thallium flux; hit rate 40% among 4,900; shares compounds with KCNK9 block;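 active means thallium signal drop beyond 5 SD of the untreated control mean, on both duplicate plates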;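 further: plate controls were buffer only IC0 wells for no effect and SID17386958 at its maximal inhibitory level for full effect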
KCNK3 inh conf: confirmation of human KCNK3 two-pore domain potassium channel inhibitors; shares compounds with KCNK3 block; CHO-KCNK3 thallium flux, FluxOR fluorescence; 0% buffer, 100% carvedilol maximal block; ratio percent of control, % at 10 µM; hit rate 99% among 2,400; AID 651638;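 active means ratio percent of control, averaged over triplicates, above buffer control mean plus 5 SD, cut at about 64% in these data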;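 further: ratio is the fluorescence rise from min to max over baseline after thallium stimulus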
KCNK3 noninduced: KCNK3 inhibitor counter-screen hit in non-induced cells; shares compounds with KCNK3 block; non-induced KCNK3 parental cells, FluxOR thallium flux; active compounds read low; thallium flux ratio (lower = more inhibition) at 10 µM; hit rate 40% among 2,400; AID 651747;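 active means thallium flux ratio, averaged over three wells, more than 5 SD below the buffer control mean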;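 further: host cells are CHO cells without KCNK3 induction; ratio is peak minus trough fluorescence over baseline then normalized to buffer controls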
* = called active by the depositor; i = inactive; . = no result shown; + = active, no number.

SMILES | KCNK9 block | Kir21 inh | KCNK3 block | hERG rescue | KCNQ1 act | KCNQ1 block | KCNK9 block conf | Kir21 sel | HEK293 Tl ctr | others
CSc1ccc(CN2CCN(Cc3ccccc3Cl)CC2)cc1 | i | -4.92* | i | -10.2 | i | i | i | 41.0%* | i
COc1ccccc1CN1CCCC(C(=O)c2ccccc2SC)C1 (stereo not given) | i | -0.04 | i | -6.5 | i | i | i | i | i
COc1ccccc1OCCCn1cc(C(=O)c2ccco2)c2ccccc21 | -9.76* | -0.15 | i | -10.1 | i | i | 32.0%* | i | i
COc1ccc(C(=O)C2CCCN(C3CSCCSC3)C2)c(C)c1 (stereo not given) | i | -1.2 | i | -8.0 | i | i | i | i | i
CCOC(=O)C1(c2ccccc2)CCN(CCC(C#N)(c2ccccc2)c2ccccc2)CC1 | -8.15* | -0.57 | i | -10.6 | i | 6* | 40.5%* | i | 38.0%*
Cn1c(O)c(/C=C/C=Nc2ccccc2)c(=O)n(C)c1=O | i | -2.43 | i | -10.8 | i | i | . | . | .
Cc1sc2c(c1C)C(c1ccc(C(C)(C)C)cc1)=NCC(=O)N2CC(=O)Nc1nccs1 | i | -0.06 | i | -17.1 | i | 6* | . | . | . | KCNQ1 inh valid=83.5*;CHO Tl flux=0.482;KCNQ2 inh=i;KCNQ1-KCNE1 inh=94.0%*
OC[C@@H](O)CCl | i | 0.52 | . | -4.2 | i | i | . | . | .
O=C(c1cccs1)c1cn(Cc2ccccc2Cl)c2ccccc12 | i | -0.29 | i | -15.7 | i | i | . | . | .
CC[C@@H](C(N)=O)N1CCCC1=O | i | 1.32 | . | -5.3 | i | i | . | . | .
COc1ccc(-[n+]2c(-c3ccccc3)cc(-c3ccc(C)cc3)cc2-c2ccccc2)cc1 | -16.4* | -12.8* | -8.87* | -31.2 | i | 15* | 60.5%* | 78.0%* | 29.5%* | KCNQ1 inh valid=94.5*;CHO Tl flux=0.44;KCNQ1 APC inh=+;KCNQ2 inh=109.3%*;KCNQ1-KCNE1 inh=163.0%*
COc1ccc(NC(=O)N2CCC3(CC2)OCCO3)cc1 | i | -0.51 | i | -3.3 | i | i | . | . | .
Cc1nc2c(-c3ccc(F)cc3)c(C)nn2c(C)c1CCC(=O)N1CCC2(CC1)OCCO2 | i | -0.14 | i | -13.4 | i | i | . | . | .
COc1ccc(C(=O)C2CCCN(C3CSCCSC3)C2)c(OC)c1 (stereo not given) | i | -2.13 | i | -7.9 | i | i | . | . | .
CCOP(=O)(OCC)C(O)c1cccnc1 (stereo not given) | i | -0.03 | i | -6.4 | i | i | . | . | .
CC1(C)NC(=S)C(C)(C)N1N=O | . | . | i | . | . | . | . | . | .
CCOC(=O)C1(c2ccccc2)CCN(CCC(=O)Nc2ccc(C(=O)OC)cc2)CC1 | . | . | i | . | . | . | . | . | .
CCOC(=O)C1(CCc2ccccc2)CCN(Cc2csc(C(C)=O)c2)CC1 | i | -1.65 | i | -12.6 | i | i | i | i | i
COC(=O)C1=C(c2ccc(OC)c(OC)c2)C[C@@H]2CC[C@H]1N2C(=O)NCc1cc(C)oc1C(F)(F)F | . | . | i | . | . | . | . | . | .
O=C1/C(=C/c2cc([N+](=O)[O-])ccc2Cl)N2CCC1CC2 | i | -0.8 | i | -12.6 | i | i | . | . | .
Cc1c(Cl)cccc1N1C(=O)NC(=O)/C(=C\c2cc(C)n(-c3cccc(C(=O)O)c3C)c2C)C1=O | i | 0.17 | i | -10.2 | i | i | . | . | .
CC(C)N(CC(O)c1cccc([N+](=O)[O-])c1)C(C)C (stereo not given) | i | -0.49 | i | -11.0 | i | i | . | . | .
Brc1cccc(CNCCc2ccc3c(c2)OCO3)c1 | i | -2.94 | i | -1.3 | i | 6* | . | . | . | KCNQ1 inh valid=100.5*;CHO Tl flux=0.441;KCNQ1 APC inh=+;KCNQ2 inh=85.7%*;KCNQ1-KCNE1 inh=53.5%*
Cc1ncc(CN2CCCC(C(=O)c3cccc(OC(C)C)c3)C2)s1 (stereo not given) | i | -0.86 | i | -5.5 | i | i | i | i | i
CSc1ccc(C(=O)C2CCCN(Cc3cc4ccccc4[nH]3)C2)cc1 (stereo not given) | i | -2 | i | -26.3 | i | i | i | 49.5%* | i
CCCCCn1c(=O)c(C(=O)Nc2ccccc2S(N)(=O)=O)c(O)c2ccccc21 | i | 0.03 | i | -10.1 | i | 9* | . | . | . | KCNQ1 inh valid=75.0*;CHO Tl flux=0.45;KCNQ2 inh=i;KCNQ1-KCNE1 inh=i
Cc1ccc(O)c(C(=O)c2cc(C(=O)NCCC(C)C)c(=O)n(CCC(C)C)c2)c1 | i | -0.22 | -9.48* | -14.2 | i | 19* | . | . | . | KCNQ1 inh valid=129.5*;CHO Tl flux=0.389;KCNQ1 APC inh=i;KCNQ2 inh=125.7%*;KCNQ1-KCNE1 inh=124.0%*;KCNK3 inh conf=131.7*;KCNK3 noninduced=0.156*
CCCCn1c(O)c(/C=C/C=Nc2ccccc2)c(=O)[nH]c1=O | -9.2* | -5.78 | i | -5.0 | i | i | i | i | 54.5%*
CCOC(=O)C(O)(c1ccc(NC(=O)c2ccc(Cl)c(Cl)c2)cc1)C(F)(F)F (stereo not given) | i | -2.14 | i | -9.2 | i | 6* | . | . | . | KCNQ1 inh valid=123.0*;CHO Tl flux=0.531;KCNQ1 APC inh=i;KCNQ2 inh=93.0%*;KCNQ1-KCNE1 inh=144.5%*
